{"source": "ChEMBL document CHEMBL1649143", "about": "“In vitro activities of fluconazole and voriconazole against clinical isolates of Candida spp. determined by disk diffusion testing in Turin, Italy” (2009)", "key": {"Candida albicans [1]": {"tested_on": "Candida albicans", "experiment": "Antifungal activity against Candida albicans by reference dilution method", "format": "functional"}, "Nakaseomyces glabratus [2]": {"tested_on": "Nakaseomyces glabratus", "experiment": "Antifungal activity against Candida glabrata by reference dilution method", "format": "functional"}, "Candida tropicalis [3]": {"tested_on": "Candida tropicalis", "experiment": "Antifungal activity against Candida tropicalis by reference dilution method", "format": "functional"}, "Candida parapsilosis [4]": {"tested_on": "Candida parapsilosis", "experiment": "Antifungal activity against Candida parapsilosis by reference dilution method", "format": "functional", "settings": "Lodderomyces parapsilosis"}, "Pichia kudriavzevii [5]": {"tested_on": "Pichia kudriavzevii", "experiment": "Antifungal activity against Candida krusei by reference dilution method", "format": "functional"}, "Kluyveromyces marxianus [6]": {"tested_on": "Kluyveromyces marxianus", "experiment": "Antifungal activity against Candida kefyr by reference dilution method", "format": "functional"}, "Pichia norvegensis [7]": {"tested_on": "Pichia norvegensis", "experiment": "Antifungal activity against Candida norvegensis by reference dilution method", "format": "functional"}, "Candida": {"tested_on": "Candida", "experiment": "Antifungal activity against Candida sp. by reference dilution method", "format": "functional"}, "Candida albicans [8]": {"tested_on": "Candida albicans", "experiment": "Antifungal activity against Candida albicans assessed as percent susceptible isolates at 1 ug/disc by CLSI M44-A disk diffusion method", "format": "functional", "in_short": "(§1)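 Agar disk diffusion per CLSI M44-A on clinical Candida isolates collected in Turin, Italy; 1,024 isolates tested in total. Each isolate was classed as susceptible (S), susceptible-dose dependent (SDD) or resistant (R), and the percentage of isolates per species in each category was reported.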"}, "Nakaseomyces glabratus [9]": {"tested_on": "Nakaseomyces glabratus", "experiment": "Antifungal activity against Candida glabrata assessed as percent susceptible isolates at 1 ug/disc by CLSI M44-A disk diffusion method", "format": "functional", "in_short": "as §1"}, "Nakaseomyces glabratus [10]": {"tested_on": "Nakaseomyces glabratus", "experiment": "Antifungal activity against Candida glabrata assessed as dose dependent percent susceptible isolates at 1 ug/disc by CLSI M44-A disk diffusion method", "format": "functional", "in_short": "as §1"}, "Nakaseomyces glabratus [11]": {"tested_on": "Nakaseomyces glabratus", "experiment": "Antifungal activity against Candida glabrata assessed as percent resistant isolates at 1 ug/disc by CLSI M44-A disk diffusion method", "format": "functional", "in_short": "as §1"}, "Candida tropicalis [12]": {"tested_on": "Candida tropicalis", "experiment": "Antifungal activity against Candida tropicalis assessed as percent susceptible isolates at 1 ug/disc by CLSI M44-A disk diffusion method", "format": "functional", "in_short": "as §1"}, "Candida tropicalis [13]": {"tested_on": "Candida tropicalis", "experiment": "Antifungal activity against Candida tropicalis assessed as dose dependent percent susceptible isolates at 1 ug/disc by CLSI M44-A disk diffusion method", "format": "functional", "in_short": "as §1"}, "Candida tropicalis [14]": {"tested_on": "Candida tropicalis", "experiment": "Antifungal activity against Candida tropicalis assessed as percent resistant isolates at 1 ug/disc by CLSI M44-A disk diffusion method", "format": "functional", "in_short": "as §1"}, "Candida parapsilosis [15]": {"tested_on": "Candida parapsilosis", "experiment": "Antifungal activity against Candida parapsilosis assessed as percent susceptible isolates at 1 ug/disc by CLSI M44-A disk diffusion method", "format": "functional", "in_short": "as §1"}, "Pichia kudriavzevii [16]": {"tested_on": "Pichia kudriavzevii", "experiment": "Antifungal activity against Candida krusei assessed as percent susceptible isolates at 1 ug/disc by CLSI M44-A disk diffusion method", "format": "functional", "in_short": "as §1"}, "Pichia kudriavzevii [17]": {"tested_on": "Pichia kudriavzevii", "experiment": "Antifungal activity against Candida krusei assessed as dose dependent percent susceptible isolates at 1 ug/disc by CLSI M44-A disk diffusion method", "format": "functional", "in_short": "as §1"}, "Pichia kudriavzevii [18]": {"tested_on": "Pichia kudriavzevii", "experiment": "Antifungal activity against Candida krusei assessed as percent resistant isolates at 1 ug/disc by CLSI M44-A disk diffusion method", "format": "functional", "in_short": "as §1"}, "Kluyveromyces marxianus [19]": {"tested_on": "Kluyveromyces marxianus", "experiment": "Antifungal activity against Candida kefyr assessed as percent susceptible isolates at 1 ug/disc by CLSI M44-A disk diffusion method", "format": "functional", "in_short": "as §1"}, "Kluyveromyces marxianus [20]": {"tested_on": "Kluyveromyces marxianus", "experiment": "Antifungal activity against Candida kefyr assessed as percent dose dependent percent susceptible isolates at 1 ug/disc by CLSI M44-A disk diffusion method", "format": "functional", "in_short": "as §1"}, "Pichia norvegensis [21]": {"tested_on": "Pichia norvegensis", "experiment": "Antifungal activity against Candida norvegensis assessed as percent dose dependent percent susceptible isolates at 1 ug/disc by CLSI M44-A disk diffusion method", "format": "functional", "in_short": "as §1"}, "[22]": {"experiment": "Antifungal activity against Candida holmii assessed as percent susceptible isolates at 1 ug/disc by CLSI M44-A disk diffusion method", "format": "functional", "settings": "Kazachstania exigua", "in_short": "as §1"}, "[23]": {"experiment": "Antifungal activity against Candida humicola assessed as percent susceptible isolates at 1 ug/disc by CLSI M44-A disk diffusion method", "format": "functional", "in_short": "as §1"}, "[Candida] intermedia": {"tested_on": "[Candida] intermedia", "experiment": "Antifungal activity against Candida intermedia assessed as percent susceptible isolates at 1 ug/disc by CLSI M44-A disk diffusion method", "format": "functional, Sungouiella intermedia", "in_short": "as §1"}, "Pichia fermentans": {"tested_on": "Pichia fermentans", "experiment": "Antifungal activity against Candida lambica assessed as percent susceptible isolates at 1 ug/disc by CLSI M44-A disk diffusion method", "format": "functional", "in_short": "as §1"}, "Clavispora lusitaniae": {"tested_on": "Clavispora lusitaniae", "experiment": "Antifungal activity against Candida lusitaniae assessed as percent susceptible isolates at 1 ug/disc by CLSI M44-A disk diffusion method", "format": "functional", "in_short": "as §1"}, "[24]": {"experiment": "Antifungal activity against Candida membranifaciens assessed as percent susceptible isolates at 1 ug/disc by CLSI M44-A disk diffusion method", "format": "functional", "in_short": "as §1"}, "Diutina rugosa": {"tested_on": "Diutina rugosa", "experiment": "Antifungal activity against Candida rugosa assessed as percent susceptible isolates at 1 ug/disc by CLSI M44-A disk diffusion method", "format": "functional", "in_short": "as §1"}, "Cyberlindnera jadinii": {"tested_on": "Cyberlindnera jadinii", "experiment": "Antifungal against Candida utilis assessed as percent susceptible isolates at 1 ug/disc by CLSI M44-A disk diffusion method", "format": "functional", "in_short": "as §1"}, "Pichia norvegensis [25]": {"tested_on": "Pichia norvegensis", "experiment": "Antifungal activity against Candida norvegensis assessed as percent susceptible isolates at 1 ug/disc by CLSI M44-A disk diffusion method"}}, "data": [{"smiles": "C[C@@H](c1ncncc1F)[C@](O)(Cn1cncn1)c1ccc(F)cc1F", "note": "[VORICONAZOLE]", "values": [{"measurement": "MIC50", "setting": "Candida albicans [1]", "result": 0.06, "unit": "µg/mL"}, {"measurement": "MIC90", "setting": "Candida albicans [1]", "result": 0.12, "unit": "µg/mL"}, {"measurement": "MIC50", "setting": "Nakaseomyces glabratus [2]", "result": 0.25, "unit": "µg/mL"}, {"measurement": "MIC90", "setting": "Nakaseomyces glabratus [2]", "result": 4, "unit": "µg/mL"}, {"measurement": "MIC50", "setting": "Candida tropicalis [3]", "result": 0.12, "unit": "µg/mL"}, {"measurement": "MIC90", "setting": "Candida tropicalis [3]", "result": 2, "unit": "µg/mL"}, {"measurement": "MIC50", "setting": "Candida parapsilosis [4]", "result": 0.06, "unit": "µg/mL"}, {"measurement": "MIC90", "setting": "Candida parapsilosis [4]", "result": 0.12, "unit": "µg/mL"}, {"measurement": "MIC50", "setting": "Pichia kudriavzevii [5]", "result": 0.5, "unit": "µg/mL"}, {"measurement": "MIC90", "setting": "Pichia kudriavzevii [5]", "result": 2, "unit": "µg/mL"}, {"measurement": "MIC", "setting": "Kluyveromyces marxianus [6]", "result": 0.008, "unit": "µg/mL"}, {"measurement": "MIC50", "setting": "Kluyveromyces marxianus [6]", "result": 0.01, "unit": "µg/mL"}, {"measurement": "MIC90", "setting": "Kluyveromyces marxianus [6]", "result": 0.06, "unit": "µg/mL"}, {"measurement": "MIC50", "setting": "Pichia norvegensis [7]", "result": 0.25, "unit": "µg/mL"}, {"measurement": "MIC90", "setting": "Pichia norvegensis [7]", "result": 1, "unit": "µg/mL"}, {"measurement": "MIC50", "setting": "Candida", "result": 0.06, "unit": "µg/mL"}, {"measurement": "MIC90", "setting": "Candida", "result": 1, "unit": "µg/mL"}, {"measurement": "Activity", "setting": "Candida albicans [8]", "result": 99.8, "unit": "%"}, {"measurement": "Activity", "setting": "Nakaseomyces glabratus [9]", "result": 87, "unit": "%"}, {"measurement": "Activity", "setting": "Nakaseomyces glabratus [10]", "result": 3, "unit": "%"}, {"measurement": "Activity", "setting": "Nakaseomyces glabratus [11]", "result": 11, "unit": "%"}, {"measurement": "Activity", "setting": "Candida tropicalis [12]", "result": 90, "unit": "%"}, {"measurement": "Activity", "setting": "Candida tropicalis [13]", "result": 3, "unit": "%"}, {"measurement": "Activity", "setting": "Candida tropicalis [14]", "result": 7, "unit": "%"}, {"measurement": "Activity", "setting": "Candida parapsilosis [15]", "result": 100, "unit": "%"}, {"measurement": "Activity", "setting": "Pichia kudriavzevii [16]", "result": 92, "unit": "%"}, {"measurement": "Activity", "setting": "Pichia kudriavzevii [17]", "result": 4, "unit": "%"}, {"measurement": "Activity", "setting": "Pichia kudriavzevii [18]", "result": 4, "unit": "%"}, {"measurement": "Activity", "setting": "Kluyveromyces marxianus [19]", "result": 96, "unit": "%"}, {"measurement": "Activity", "setting": "Kluyveromyces marxianus [20]", "result": 4, "unit": "%"}, {"measurement": "Activity", "setting": "Pichia norvegensis [21]", "result": 7, "unit": "%"}, {"measurement": "Activity", "setting": "[22]", "result": 100, "unit": "%"}, {"measurement": "Activity", "setting": "[23]", "result": 100, "unit": "%"}, {"measurement": "Activity", "setting": "[Candida] intermedia", "result": 100, "unit": "%"}, {"measurement": "Activity", "setting": "Pichia fermentans", "result": 100, "unit": "%"}, {"measurement": "Activity", "setting": "Clavispora lusitaniae", "result": 100, "unit": "%"}, {"measurement": "Activity", "setting": "[24]", "result": 100, "unit": "%"}, {"measurement": "Activity", "setting": "Diutina rugosa", "result": 100, "unit": "%"}, {"measurement": "Activity", "setting": "Cyberlindnera jadinii", "result": 100, "unit": "%"}, {"measurement": "Activity", "setting": "Pichia norvegensis [25]", "result": 93, "unit": "%"}]}]}
